Assay outcomes deposited in PubChem by Johns Hopkins Ion Channel Center.
MrgX1 ag: activates human MrgX1 receptor signaling; MrgX1-HEK293 cells, Fluo-4 calcium fluorescence, agonist mode; hits give high values; Q96LB2; 310,000 tested, 0.44% active; B-score at 10 µM;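 active = calcium response B-score plate-corrected fluorescence ratio at least 3 library SD, with starting fluorescence B-score inside 5 SD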
Target sequence (Q96LB2 whole entry, looked up): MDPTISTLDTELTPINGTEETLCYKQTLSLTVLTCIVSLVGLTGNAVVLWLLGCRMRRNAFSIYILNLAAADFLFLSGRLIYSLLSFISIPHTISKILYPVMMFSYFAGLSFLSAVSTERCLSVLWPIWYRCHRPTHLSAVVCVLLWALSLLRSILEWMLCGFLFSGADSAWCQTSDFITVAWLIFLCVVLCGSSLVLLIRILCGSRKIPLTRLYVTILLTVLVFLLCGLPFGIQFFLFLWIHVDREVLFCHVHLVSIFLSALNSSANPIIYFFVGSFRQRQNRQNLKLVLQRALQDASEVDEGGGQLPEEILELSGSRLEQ
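Assay system: stable human MrgX1 HEK293 cell line. Quantity: 15,000 cells per well. Schedule: cells plated overnight, dye loaded 0.5 h 37 °C, 0.5 h room temperature. Detection: Fluo-4 NW calcium-flux fluorescence, kinetic read. Read-out basis: peak-minus-minimum fluorescence over baseline, converted to B scores. Control set: positive and negative control wells on each plate.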
RGS4 inh: inhibitors of human RGS4; 310,000 tested, 0.45% active; P49798; B-score at 10 µM; HEK293 M3R/RGS4 inducible, Fluo-4 calcium flux; hits give high values; triggered by carbachol at its EC20;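 active = B-score, a plate-corrected calcium signal, over three deviations above library mean, with baseline fluorescence within five deviations of library mean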;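 also: RGS4 expression induced by doxycycline in cells with stable M3 receptor; B-score is computed from the integrated fluorescence ratio over baseline after carbachol; higher B-score means a larger calcium signal and so more RGS4 inhibition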
Target sequence (P49798 whole entry, looked up): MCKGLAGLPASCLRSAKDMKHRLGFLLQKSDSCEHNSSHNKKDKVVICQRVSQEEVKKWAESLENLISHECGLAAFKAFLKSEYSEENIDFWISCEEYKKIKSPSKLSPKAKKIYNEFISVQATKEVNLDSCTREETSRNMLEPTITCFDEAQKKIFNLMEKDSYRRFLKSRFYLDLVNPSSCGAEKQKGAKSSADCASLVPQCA
RGS4 pot: RGS4 potentiation or activation; HEK293 M3R/inducible RGS4, carbachol calcium flux Fluo4; hits give low values; B-score at 10 µM; 310,000 tested, 0.92% active;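 active = B-score of the integrated calcium signal more than 4 SD below the library mean, with starting fluorescence not abnormally high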;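 also: negative B-score means reduced calcium response which marks RGS4 activation or potentiation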
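System: HEK293 FlpIn-TREx cells, stable M3R, doxycycline-inducible RGS4. Timing: overnight RGS4 induction, 30 min dye load 37 °C, 20 min compound RT. Also added: carbachol, ECmax concentration. Measured by: Fluo4 fluorescence kinetic imaging of calcium. Evaluation: integrated calcium ratio converted to B score.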
MrgX1 antagonist: blocks BAM8-22 activation of human MrgX1 receptor | Q96LB2 | B-score at 10 µM | 310,000 tested, 1.3% active | MRGX1-HEK293 calcium flux, Fluo-4, BAM8-22 antagonism; hits give low values;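 active = calcium-response B-score plate-corrected more than 3 library SD below zero, starting fluorescence within 5 deviations, no agonist response on first addition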;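 also: peak minus trough fluorescence over baseline after final BAM8-22 challenge near maximal dose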
MrgX1 allo act: allosterically activates human MrgX1 receptor signaling; 310,000 tested, 0.63% active; Q96LB2; AID 588675; B-score at 10 µM; MrgX1-HEK293, Fluo-4 calcium flux, FDSS; hits give high values;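 active = plate-corrected calcium response at least 3 library SD above typical, normal starting fluorescence, not activating the receptor alone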;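 also: compound read alongside a low EC10 to EC30 dose of BAM8-22 agonist; peak minus trough fluorescence over baseline measured at the second addition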
MrgX1 PAM conf: confirmation of human MrgX1 receptor positive allosteric modulators; shares compounds with MrgX1 allo act; MrgX1-HEK293, Fluo-4 calcium fluorescence, FDSS; activation (ratio percentage), % at 10 µM; 1,200 tested, 13% active;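 active = ratio at least 3 SD above the weak peptide control, stable starting fluorescence, no direct agonism earlier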;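 also: compound followed by low BAM8-22 agonist challenge near EC20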
HEK293 Ca flux: counter-screen for MrgX1 antagonists: effect in parental HEK293 cells. shares compounds with MrgX1 antagonist. 4,000 tested, 2% active. Fluo-4 calcium fluorescence, FDSS. fluorescence ratio F(max-min)/F0 at 10 µM;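 active = duplicate-averaged calcium fluorescence ratio at least three times the standard deviation of buffer wells, a nonspecific response in parental cells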
HEK293 Ca counter: counter-screen for MrgX1 allosteric activators: effect in parental HEK293 cells; shares compounds with MrgX1 antagonist; parental HEK293 calcium flux, Fluo-4 fluorescence ratio; hits give high values; fluorescence ratio F(max-min)/F0 at 10 µM; 4,000 tested, 0.4% active; AID 624114;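 active = calcium fluorescence ratio, averaged over duplicates, at least 3 SD of the buffer-well ratio, meaning a nonspecific response in receptor-free cells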;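 also: untransfected parental HEK293 lacking MrgX1 used as counterscreen for MrgX1 allosteric activators; fluorescence change taken during the second addition on a kinetic imager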
HEK293 Ca cntr2: counter-screen for MrgX1 activators: effect in parental HEK293 cells | shares compounds with MrgX1 antagonist | Fluo-4 calcium fluorescence (FDSS); hits give high values | 4,000 tested, 8.7% active | AID 624115 | fluorescence ratio F(max-min)/F0 at 10 µM;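 active = calcium fluorescence ratio at least three times the spread of buffer wells, meaning a non-specific response in parental cells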
* = called active by the depositor; i = inactive; . = no result shown. Rows were chosen to be rich in hits. Some 3.5% of all compounds tested hit in one or more screens of this group.

SMILES	MrgX1 ag	RGS4 inh	RGS4 pot	MrgX1 antagonist	MrgX1 allo act	MrgX1 PAM conf	HEK293 Ca flux	HEK293 Ca counter	HEK293 Ca cntr2
CCOC(=O)/C(C#N)=C/c1cc2cc(C)c(C)cc2nc1Cl	i	i	i	i	i	.	.	.	.
Cc1cc(C)c(S(=O)(=O)N(C)CC(N)=O)c(C)c1	i	i	i	i	i	.	.	.	.
CC(=O)NCC(=O)NC1CCCc2c1cnn2-c1ccc(C(C)(C)C)cc1 (stereo not drawn)	i	i	i	i	8.95*	i	i	i	i
CCCCNCC1C(Oc2ccc(Cl)cc2)C(=O)N1c1ccccc1C (stereo not drawn)	i	i	i	i	i	.	.	.	.
COc1ccc(NC(=O)c2cccc(C(=O)Nc3ccc(OC)cc3)n2)cc1	i	i	i	i	8.83*	i	i	i	i
Cc1cccc(-c2cc(C(=O)N/N=C/c3cccnc3)c3ccccc3n2)c1	i	i	i	i	i	.	.	.	.
CN(C)CCn1c(=S)[nH]c2ncccc2c1=O	i	i	i	i	12.7*	i	i	i	i
Cc1cc2nc3c(=O)[nH]c(=S)[nH]c3nc2cc1NC(=O)C(F)(F)F	i	i	i	i	i	.	.	.	.
O=C(Cc1c(F)cccc1Cl)Nc1nc2ccccc2s1	i	i	i	i	21.4*	i	i	i	i
CCOC(=O)c1ccc(NC(=O)C2CC3CCC2C3)cc1 (stereo not drawn)	i	i	i	i	7.53*	i	i	i	i
COC(=O)c1cn(C(=O)c2cc(Br)ccc2Cl)c2ccccc12	i	i	i	i	i	.	.	.	.
COc1cccc(NC(=O)CN2C(=O)COc3ccc(Cl)cc32)c1	i	i	i	i	7.73*	i	i	i	i
COc1cc(C)c(NC(c2ccccc2)c2ccccc2)cc1OC	i	i	i	i	8.7*	i	i	i	i
CCOc1ccccc1Nc1ccnc2cc(Cl)ccc12	i	i	i	i	10.7*	i	i	i	i
CS(=O)(=O)N(CC(=O)N1CCN(c2cccc(Cl)c2)CC1)c1cccc(F)c1	i	i	i	i	8.2*	i	i	i	i
CC(=O)NC(CC(=O)N(Cc1ccccc1)c1cccc(C)c1)c1ccccc1 (stereo not drawn)	i	i	i	i	8.58*	i	i	i	99.3*
COc1ccc(CC(=O)Oc2ccc(C(C)(C)C)cc2)cc1S(=O)(=O)N1CCOCC1	i	i	i	i	i	.	.	.	.
Cc1ccc(S(=O)(=O)ON2C(=O)c3ccccc3C2=O)c(C)c1	i	.	.	i	35.8*	i	i	i	i
COc1cc(/C=C(/C#N)C(=O)NCc2ccccc2)cc(OC)c1OC	i	i	i	i	35.5*	i	i	i	i
Cc1ccccc1OC(C)C(=O)NCCC1=CCCCC1 (stereo not drawn)	i	i	i	i	10.9*	i	i	i	i
N#Cc1ccsc1NC(=O)CN1C(=O)NC2(CCCCC2)C1=O	i	i	i	i	i	.	.	.	.
CN1CCc2c(OCC(=O)N3CCC(Cc4ccccc4)CC3)cccc2C1=O	i	i	i	i	9.81*	i	i	i	i
O=C(Nc1ccc2nc(-c3ccco3)c(-c3ccco3)nc2c1)N1CCCCCC1	i	i	i	i	i	.	.	.	.
CC(C)(C)C(=O)c1cnc(Nc2ccccc2Cl)s1	i	i	i	i	7.11*	i	i	i	i
O=C(NCc1ccc(Cl)cc1)c1cccc(NC(=O)c2ccccc2)c1	i	i	i	i	i	.	.	.	.
SMILES	MrgX1 ag	RGS4 inh	RGS4 pot	MrgX1 antagonist	MrgX1 allo act	MrgX1 PAM conf	HEK293 Ca flux	HEK293 Ca counter	HEK293 Ca cntr2
Cc1cc(C(=O)CCl)c(C)n1Cc1ccco1	i	i	i	i	7.02*	i	i	i	i
CC(=O)NCCC(=O)Nc1ccc(C)c(F)c1	i	i	i	i	i	.	.	.	.
Cc1cc(C)n2c(SCC(=O)Nc3ccc(F)cc3)nnc2n1	i	i	i	i	14.5*	i	i	i	i
COc1ccc(OCC(=O)N2CCN(S(=O)(=O)c3ccc(Cl)cc3)CC2)cc1	i	i	i	i	14.3*	i	i	i	i
O=C(Nc1ccc(S(=O)(=O)N2CCOCC2)cc1)C1CC1	i	i	i	i	15*	i	i	i	i
COc1cccc(CN2CC(C(=O)NCCOc3cccnc3)CCC2=O)c1 (stereo not drawn)	i	i	i	i	i	.	.	.	.
COc1ccc(CNC(=O)COc2cc(=O)n(C)c3ccccc23)cc1	i	i	i	i	i	.	.	.	.
O=C(c1cc2nc(-c3ccc(F)cc3)cc(C(F)(F)F)n2n1)N1CCCCC1c1cccnc1 (stereo not drawn)	i	i	i	i	7.1*	i	i	i	i
CS(=O)(=O)c1ccc2nc(NC(=O)C3COc4ccccc4O3)sc2c1 (stereo not drawn)	i	i	i	i	6.63*	i	i	i	i
COc1ccc(/C=C/C(=O)CC(O)(c2ccccc2)C(F)(F)F)cc1 (stereo not drawn)	i	i	i	i	i	.	.	.	.
CC(C)(C)c1ccc(OCC(=O)NNC(=O)CCc2ccccc2)cc1	i	i	i	i	i	.	.	.	.
CCC1Nc2ncnc(N3CCCCC3)c2N(Cc2ccccc2)C1=O (stereo not drawn)	i	i	i	i	7.54*	i	i	i	i
Cc1ccc(NCC(=O)Nc2ccc(Br)cc2)cc1F	i	i	i	i	8.06*	i	i	i	i
NC(=O)c1c(NC(=O)c2cccs2)sc2c1CCCCCC2	i	i	i	i	8.52*	i	i	i	i
CC(=O)c1ccc(NC(=O)C(Cc2ccccc2)NC(=O)c2ccco2)cc1 (stereo not drawn)	i	i	i	i	8.87*	i	i	i	i
O=C1CCCN1CCCNCC(O)c1ccccc1 (stereo not drawn)	i	i	i	i	i	.	.	.	.
